This passage reports inhibition and IC50 results from ChEMBL document CHEMBL4665666, “Discovery and characterization of trypanocidal cysteine protease inhibitors from the 'malaria box'” (Eur J Med Chem, 2019).

For assay [1], the target named is Cruzipain (Trypanosoma cruzi) (UniProt P25779). Briefly: Inhibition of recombinant Trypanosoma cruzi cruzain at 5 uM using Z-FR-AMC as substrate and measured at 12 sec interval for 5 mins without preincubation by fluorimetric analysis relative to control. Summed up: (§1)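 Recombinant rhodesain or cruzain (1 nM) in 0.1 M sodium acetate pH 5.5, 0.01% Triton X-100, 1 mM β-mercaptoethanol. Compound at a single concentration, either without or after 10 min enzyme pre-incubation. Inhibition is relative to DMSO, with E-64 as positive control. Done in duplicate (primary screen) or triplicate.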

For assay [2] the target is unchanged. Description: Inhibition of recombinant Trypanosoma cruzi cruzain at 5 uM using Z-FR-AMC as substrate preincubated for 10 mins followed by substrate addition and measured at 12 sec interval for 5 mins by fluorimetric analysis relative to control. Conditions: time 15.0 min. Summed up: as §1
In assay [3] the target is Rhodesain (Trypanosoma brucei rhodesiense) (UniProt Q95PM0). Briefly: Inhibition of recombinant Trypanosoma brucei rhodesain expressed in Pichia pastoris at 5 uM using Z-FR-AMC as substrate and measured at 12 sec interval for 5 mins without preincubation by fluorimetric analysis relative to control. Summed up:
as §1

Assay [4] shares this target. Description: Inhibition of recombinant Trypanosoma brucei rhodesain expressed in Pichia pastoris at 5 uM using Z-FR-AMC as substrate preincubated for 10 mins followed by substrate addition and measured at 12 sec interval for 5 mins by fluorimetric analysis relative to control. As to conditions: time 15.0 min. Summed up:
as §1

Assay [5] deals with Cruzipain (Trypanosoma cruzi) (UniProt P25779). Briefly: Inhibition of recombinant Trypanosoma cruzi cruzain at 10 uM using Z-FR-AMC as substrate and measured at 12 sec interval for 5 mins without preincubation by fluorimetric analysis relative to control. Summed up: (§2)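 Recombinant rhodesain or cruzain (1 nM) in 0.1 M sodium acetate pH 5.5, 0.01% Triton X-100, 1 mM β-mercaptoethanol. Compound at a single concentration, either without or after 10 min enzyme pre-incubation. Z-FR-AMC 2.5 µM, read at 340/440 nm every 12 s for 5 min. Inhibition is relative to DMSO, with E-64 as positive control. Done in duplicate (primary screen) or triplicate.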

For assay [6] the target is unchanged. Description: Inhibition of recombinant Trypanosoma cruzi cruzain at 10 uM using Z-FR-AMC as substrate preincubated for 10 mins followed by substrate addition and measured at 12 sec interval for 5 mins by fluorimetric analysis relative to control. As to conditions: time 15.0 min. Summed up: as §2
The target of assay [7] is Rhodesain (Trypanosoma brucei rhodesiense) (UniProt Q95PM0). Briefly: Inhibition of recombinant Trypanosoma brucei rhodesain expressed in Pichia pastoris at 10 uM using Z-FR-AMC as substrate and measured at 12 sec interval for 5 mins without preincubation by fluorimetric analysis relative to control. Summed up:
as §2

For assay [8] the target is unchanged. Description: Inhibition of recombinant Trypanosoma brucei rhodesain expressed in Pichia pastoris at 10 uM using Z-FR-AMC as substrate preincubated for 10 mins followed by substrate addition and measured at 12 sec interval for 5 mins by fluorimetric analysis relative to control. As to conditions: time 15.0 min. Summed up:
as §2

The next assay relates to Trypanosoma cruzi. Description: Trypanocidal activity against Trypanosoma cruzi Tulahuen C4 assessed as reduction in parasite viability. It counts as functional, organism-based.
Assay [9] concerns Trypanosoma brucei brucei. Briefly: Trypanocidal activity against Trypanosoma brucei brucei Squib 427 assessed as reduction in parasite viability. It counts as functional, organism-based.
In assay [10] the test system is Trypanosoma brucei rhodesiense. Description: Trypanocidal activity against Trypanosoma brucei rhodesiense STI B900 assessed as reduction in parasite viability. It counts as functional, organism-based.
Assay [11] deals with Schistosoma mansoni. Description: Inhibition of recombinant Schistosoma mansoni SmCB1 expressed in Pichia pastoris at 5 uM using Z-FR-AMC as substrate and measured at 23 sec interval for 30 mins without preincubation by fluorimetric analysis relative to control. Summed up: (§3)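 SmCB1 (recombinant, 8 nM) in 0.1 M sodium acetate pH 5.5 with 0.01% Triton X-100 and 4 mM β-mercaptoethanol. Compound at 5 µM, either not pre-incubated or pre-incubated 10 min with enzyme. Z-FR-AMC 20 µM, fluorescence 340/440 nm every 23 s for 30 min. Inhibition is versus DMSO, with E-64 control; each condition in duplicate.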

The subject of assay [12] is Schistosoma mansoni. Description: Inhibition of recombinant Schistosoma mansoni SmCB1 expressed in Pichia pastoris at 5 uM using Z-FR-AMC as substrate preincubated for 10 mins followed by substrate addition and measured at 23 sec interval for 30 mins by fluorimetric analysis relative to control. Summed up:
as §3

Assay [13] deals with Cruzipain (Trypanosoma cruzi) (UniProt P25779). Briefly: Inhibition of recombinant Trypanosoma cruzi cruzain at 100 uM using Z-FR-AMC as substrate and measured at 12 sec interval for 5 mins without preincubation by fluorimetric analysis relative to control. Summed up: as §2
For assay [14] the target is unchanged. Description: Inhibition of recombinant Trypanosoma cruzi cruzain at 100 uM using Z-FR-AMC as substrate preincubated for 10 mins followed by substrate addition and measured at 12 sec interval for 5 mins by fluorimetric analysis relative to control. Conditions: time 15.0 min. Summed up: as §2
For assay [15], the target named is Rhodesain (Trypanosoma brucei rhodesiense) (UniProt Q95PM0). Description: Inhibition of recombinant Trypanosoma brucei rhodesain expressed in Pichia pastoris at 100 uM using Z-FR-AMC as substrate and measured at 12 sec interval for 5 mins without preincubation by fluorimetric analysis relative to control. Summed up: (§4)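 Run with no pre-incubation or with 10 min enzyme-compound pre-incubation. Fluorescence read at 340/440 nm. Concentration was set by solubility under assay conditions. Inhibition is against DMSO, with E-64 as positive control; triplicate.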

For assay [16] the target is unchanged. Briefly: Inhibition of recombinant Trypanosoma brucei rhodesain expressed in Pichia pastoris at 100 uM using Z-FR-AMC as substrate preincubated for 10 mins followed by substrate addition and measured at 12 sec interval for 5 mins by fluorimetric analysis relative to control. Conditions: time 15.0 min. Summed up: as §4

Sequence of Cruzipain (Trypanosoma cruzi) (P25779 123-467 limits assumed): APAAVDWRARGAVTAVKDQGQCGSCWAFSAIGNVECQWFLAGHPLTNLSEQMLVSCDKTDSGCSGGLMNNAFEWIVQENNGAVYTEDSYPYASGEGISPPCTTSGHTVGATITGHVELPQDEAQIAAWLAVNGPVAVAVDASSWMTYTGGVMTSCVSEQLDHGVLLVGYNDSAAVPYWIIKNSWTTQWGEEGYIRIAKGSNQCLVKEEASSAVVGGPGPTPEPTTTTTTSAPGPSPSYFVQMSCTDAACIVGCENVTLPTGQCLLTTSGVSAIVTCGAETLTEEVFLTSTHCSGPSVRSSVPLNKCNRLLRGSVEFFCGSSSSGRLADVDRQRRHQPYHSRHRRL
Sequence of Rhodesain (Trypanosoma brucei rhodesiense) (Q95PM0 1-450): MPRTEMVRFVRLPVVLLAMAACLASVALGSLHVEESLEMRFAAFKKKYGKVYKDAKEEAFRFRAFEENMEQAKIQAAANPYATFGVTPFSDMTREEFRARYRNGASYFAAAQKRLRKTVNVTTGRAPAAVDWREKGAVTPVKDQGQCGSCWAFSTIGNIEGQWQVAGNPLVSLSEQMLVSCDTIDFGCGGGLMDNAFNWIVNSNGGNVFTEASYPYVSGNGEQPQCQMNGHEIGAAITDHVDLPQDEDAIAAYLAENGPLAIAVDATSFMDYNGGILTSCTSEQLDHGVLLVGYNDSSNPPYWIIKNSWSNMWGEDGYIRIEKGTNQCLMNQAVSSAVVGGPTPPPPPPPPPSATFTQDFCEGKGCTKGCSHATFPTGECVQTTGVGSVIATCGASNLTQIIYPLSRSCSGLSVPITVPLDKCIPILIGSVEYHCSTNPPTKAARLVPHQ

By inhibition is commonly meant the drop in the measured response relative to a control, in per cent. By IC50 is commonly meant the concentration that gives 50% inhibition. In the case of `CC(=O)c1ccc(NC(=O)CSc2nc(-c3ccccc3Cl)ns2)cc1`, the inhibition is 55.2% in [1]; 76.6% in assay [2]; 39.9% in assay [3]; 67.5% in [4]; 10% in [5]; 23% in assay [6]. Moreover, the figures for the inhibition in assay [7] and in [8] were 10% and 43%, respectively. Further, the IC50 (with Trypanosoma cruzi; in assay [9]; in [10]) was 32 µM throughout.
Regarding `Cc1ccc(CN2CCC(C(=O)Nc3ccc(-c4cc5ccccc5[nH]4)cc3)CC2)o1`, the results for the inhibition in the assay on Schistosoma mansoni [11] and in the assay with Schistosoma mansoni [12] were 9% and 73%, respectively.
Taken in the same sequence, the figures for `Cc1ccc(CSCc2ccc(C(=O)NC3CC3)o2)cc1` were 4.7% and 50%.
The corresponding values for `CC(C)(C)c1ccc(O)c(CNC2CCCCC2)c1` are 4.1% and 48%.
In the case of `Cc1cc(NC(=O)c2cccc(C(F)(F)F)c2)n(-c2nc(-c3ccc4c(c3)OCO4)cs2)n1`, the inhibition was 18.4% in assay [1]; 42% in assay [2]; 41% in [3]; 69.4% in [4]; 0% in the assay on Schistosoma mansoni [11]; 47.3% in the assay on Schistosoma mansoni [12].
On to `COc1ccc(-c2cc3c(nn2)-c2ccccc2C3=O)cc1`, for which the results for the inhibition in the assay with Schistosoma mansoni [11] and in the assay with Schistosoma mansoni [12] were 13.6% and 38.5%, respectively.
With `COc1ccc2sc(N(Cc3cccnc3)C(=O)c3ccc(C#N)cc3)nc2c1`, the inhibition in assay [1] worked out at 53%; in assay [2], 72.3%; in assay [3], 50.7%; in assay [4], 76.9%; in [5], 9%; in [6], 7%. The inhibition in assay [7] turned out to be 10%; in assay [8], 21%. In assay [9], the IC50 amounted to 32 µM.
Consider `Cc1cc(NC(=O)C2c3ccccc3C(=O)N(CC(C)C)C2c2cccs2)no1` (stereo not given), for which the inhibition with Schistosoma mansoni [11] worked out at 44.9%; with Schistosoma mansoni [12], 0%.
The corresponding values for `CCOc1cc(Cl)c(C(C)NC(=O)c2cccc(OC)c2)cc1OCC` (stereo not given) are 36.3% and 9.5%.
Taken in the same sequence, the figures for `O=C1C2=C(Nc3ccccc3SC2c2ccccc2)c2ccccc21` (stereo not given) were 36.8% and 0.3%.
Take `FC(F)(F)c1cccc(CNC2CCN(CCc3ccccc3)CC2)c1`: the inhibition was found to be 23.1% in [1]; 65.1% in [2]; 20.3% in [3]; 70.8% in assay [4]; 0% in assay [5]; 6% in [6]. The inhibition was 1% in [7]; 8% in [8]; 7% in assay [13]; 22% in assay [14]; 12% in [15]; 14% in [16].
`CC1(c2ccccc2)Nc2ccccc2-c2nc3ccccc3n21` (stereo not given): the inhibition in the assay with Schistosoma mansoni [11] worked out at 49.7%; in the assay with Schistosoma mansoni [12] it was 5.2%.
Take `COc1ccc(Br)cc1C1Nc2ccc3ccccc3c2C2=C1C(=O)CC(c1ccccc1)C2` (stereo not given): the inhibition in [1] amounted to 7%; in [2], 37.3%; in assay [3], 27.6%; in assay [4], 72.7%; in the assay on Schistosoma mansoni [11] it was 48.3%; in the assay with Schistosoma mansoni [12], 50%.
For `Cc1cc(Nc2ccc(C)c(Cl)c2)n2nc(C(F)(F)F)nc2n1`, the inhibition in assay [1] turned out to be 23.9%; in [2], 47.2%; in [3], 27.7%; in [4] it was 57.8%; in [5], 2%; in assay [6], 4%. Further, the inhibition in [7] was found to be 5%; in [8], 1%; in assay [13] it was 25%; in assay [14] it was 16%; in assay [15] it was 16%; in assay [16] it was 15%. Further, in assay [9], the IC50 came out at 32 µM.
On to `COc1cc2c3cc1Oc1c(OC)c(OC)cc4c1C(Cc1ccc(O)c(c1)Oc1ccc(cc1)CC3N(C)CC2)N(C)CC4` (stereo not given), for which the inhibition in [1] turned out to be 22.4%; in [2], 41.7%; in assay [3], 19.7%; in [4], 51.4%.
Consider `COc1ccc(C(=O)NC(c2ccc(Cl)cc2Cl)c2cc(Cl)c3cccnc3c2O)cc1` (stereo not given), for which the inhibition in [1] is 77.6%; in assay [2] it was 49.5%; in [3], 27.9%; in assay [4], 20.2%.
For `Nc1ccc(-c2nc3cc(Cc4ccc5[nH]c(-c6ccc(N)cc6)nc5c4)ccc3[nH]2)cc1`, the inhibition in [1] was 20.2%; in assay [2], 98.2%; in assay [3], 86.6%; in [4], 90.1%.
Taken in the same sequence, the figures for `CC(C)(C)c1ccc2c(c1)CN(Cc1ccc(Cl)cc1)CO2` were 52.3%, 51.5%, 28.8% and 61.3%.
Taken in the same sequence, the figures for `COc1ccc(C2c3ccc4ccccc4c3Oc3ncn(CCCN(C)C)c(=N)c32)cc1` (stereo not given) were 55.6%, 73.2%, 60.9% and 77.8%.
With `COc1ccc(C2c3ccc4ccccc4c3Oc3ncn(CCCn4ccnc4)c(=N)c32)cc1OC` (stereo not given), the inhibition in assay [1] is 41.8%; in assay [2] it was 59.5%; in [3], 33.4%; in [4] it was 41%.
On to `O=C(c1ccccc1F)N(Cc1ccc(Cl)cc1)c1ccccn1`, for which the inhibition was 40.7% in assay [1], 91.6% in assay [2], 45.8% in [3] and 75% in [4].
Take `CCOC(=O)c1c(C)n(-c2ccccc2)c2ccc(OC(=O)c3cc(OC)c(OC)c(OC)c3)cc12`: the inhibition in [1] was found to be 36.8%; in assay [2] it was 51.7%; in assay [3], 38.5%; in assay [4], 74.4%; in assay [5], 10%; in assay [6], 19%. Also, the results for the inhibition in assay [7] and in assay [8] were 4% and 14%, respectively.
Turning to `Cc1ccnc(NC(c2cccc(OCc3ccccc3)c2)c2ccc3cccnc3c2O)c1` (stereo not given), the inhibition in assay [1] turned out to be 6.7%; in assay [2] it was 51.3%; in assay [3], 0%; in assay [4], 16.2%.
Taken in the same sequence, the figures for `COc1ccc(C(=O)NC(c2ccccc2Cl)c2cc(Cl)c3cccnc3c2O)cc1` (stereo not given) were 17.1%, 100%, 29.4% and 49.4%.
Taken in the same sequence, the figures for `O=C(CSc1ccc2nnc(-c3cccc(F)c3)n2n1)Nc1ccc2c(c1)OCO2` were 10.2%, 67.7%, 10.3% and 61.6%.
As for `O=C(NC1CCN(Cc2ccccc2)CC1)c1cc(-c2ccncc2)nc2ccc(Cl)cc12`, the inhibition in [1] amounted to 15.2%; in [2] it was 56.5%; in assay [3], 20.9%; in assay [4], 41.2%.
